According to ChEMBL document CHEMBL1938301, “Cyclohexane 1,3-diones and their inhibition of mutant SOD1-dependent protein aggregation and toxicity in PC12 cells” (Bioorg Med Chem, 2012):
Calls of active or inactive are those of the source.

Experiments:
PC-12 [1] = assay: Inhibition of SOD1 G93A mutant protein aggregation-mediated cytotoxicity in rat PC12 cells expressing yellow fluorescent protein assessed as increase in cell viability relative to radicicol; assay type: cell-based; design: concentration or dose not given beside the values
Outline: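 PC12 cells expressing G93A SOD1-YFP; MG132 proteasome inhibition induces cytotoxic mutant SOD1 aggregates. Cell survival measured as protection read-out; efficacy expressed relative to radicicol positive control.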

[2] = Inhibition of SOD1 G93A mutant protein aggregation-mediated cytotoxicity in rat PC12 cells expressing yellow fluorescent protein assessed as increase in cell viability; assay type: cell-based; details: PC-12
[3] = Solubility of the compound in phosphate buffer saline after 1 hrs by spectrophotometry; assay type: physicochemical; details: phosphate buffered saline
Outline: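 DMSO stocks at 100× final (threefold serial dilutions) diluted into PBS and held 1 h at room temperature. Precipitate checked visually and by absorbance at 450 nm. The solubility limit was taken as the highest concentration not cloudy and with absorbance not above background.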

Liver = assay: Half life in mouse liver microsomes at 5 uM by LC-MS/MS analysis; assay type: ADME, Microsome
Outline: (§1)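 Incubation at 37 °C, in duplicate, with human or mouse liver microsomes (0.275 mg/mL protein) in 100 mM potassium phosphate pH 7.4 with 2 mM NADPH and 3 mM MgCl2. A minus-NADPH control was run. Samples were taken at 15 s and at 10, 20, 40 and 60 min, quenched in acidified acetonitrile with internal standard, and parent was quantified by LC-MS/MS. T1/2 = ln2/k from an exponential fit.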

Liver microsomes = assay: Half life in human liver microsomes at 5 uM by LC-MS/MS analysis; assay type: ADME, Microsome; outline: as §1
[4] = AUClast in Sprague-Dawley rat at 1 mg/kg, iv; assay type: ADME, organism-based; design: time 0 - last, dose 1 mg/kg, route intravenous; details: plasma
Rattus norvegicus [5] = assay: Dose normalised AUC in Sprague-Dawley rat at 1 mg/kg, iv; assay type: ADME, organism-based; design: dose 1 mg/kg, route intravenous; details: in vivo
[6] = Clearance in Sprague-Dawley rat at 1 mg/kg, iv; assay type: ADME, organism-based; design: dose 1 mg/kg, route intravenous; details: in vivo
[7] = Half life in Sprague-Dawley rat at 1 mg/kg, iv; assay type: ADME, organism-based; design: dose 1 mg/kg, route intravenous; details: in vivo
[8] = Volume of distribution at steady state in Sprague-Dawley rat at 1 mg/kg, iv; assay type: ADME, organism-based; design: dose 1 mg/kg, route intravenous; details: in vivo, read-out: Vdss
[9] = AUClast in Sprague-Dawley rat at 1 mg/kg, po; assay type: ADME, organism-based; design: time 0 - last, dose 1 mg/kg, route oral; details: plasma
Rattus norvegicus [10] = assay: Dose normalised AUC in Sprague-Dawley rat at 1 mg/kg, po; assay type: ADME, organism-based; design: dose 1 mg/kg, route oral; details: in vivo
[11] = Cmax in Sprague-Dawley rat at 1 mg/kg, po; assay type: ADME, organism-based; design: dose 1 mg/kg, route oral; details: in vivo
[12] = Half life in Sprague-Dawley rat at 1 mg/kg, po; assay type: ADME, organism-based; design: dose 1 mg/kg, route oral; details: in vivo
[13] = Oral bioavailability in Sprague-Dawley rat at 1 mg/kg; assay type: ADME, organism-based; details: in vivo
Caco-2 [14] = assay: Apparent permeability from apical to basolateral side of human Caco2 cells at 50 uM after 2 hrs […]; assay type: ADME, cell-based; details: caco-2, 2 h
Outline: (§2)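 Caco-2 monolayers on collagen-coated inserts, differentiated 3 weeks. The compound is dosed at 50 μM in HEPES/HBSS/glucose buffer, apical pH 6.5 and basolateral pH 7.4. For A→B, compound and 100 μM Lucifer yellow go apical. For B→A, compound goes basolateral with Lucifer yellow apical. Incubation is 2 h. Lucifer yellow fluorescence checks monolayer integrity (<1% transport). Papp = (dQ/dt)/(c0·A), in 10−6 cm/s.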

Caco-2 [15] = assay: Apparent permeability from basolateral to apical side of human Caco2 cells at 50 uM after 2 hrs […]; assay type: ADME, cell-based; details: caco-2, 2 h; outline: as §2
[16] = Toxicity in mouse administered as ip starting at 5 mg/kg and doubling the compound bid each day; assay type: organism-based; design: dose 5 mg/kg, route intraperitoneal; details: in vivo
Outline: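 Maximum tolerated dose in mice by intraperitoneal injection. Dosing began at 5 mg/kg and was doubled b.i.d. each day, given once in the morning and once mid-afternoon.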

[17] = Ratio of drug level in brain to plasma in mutant SOD1 G93A transgenic mouse at 50 mg/kg, ip after 4 hrs; assay type: ADME, organism-based; design: dose 50 mg/kg, route intraperitoneal; details: read-out: BPR
Outline: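 Single i.p. bolus of 50 mg/kg in G93A SOD1 transgenic mice (18 animals). Blood and brain sampled at 0–24 h, snap-frozen in liquid nitrogen and stored at −80 °C. Brain and plasma concentrations were compared at 4 h, within the plasma plateau.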

PC-12 [18] = assay: Cytoprotective activity against MG132-induced cytotoxicity in rat PC12 cells assessed as cell viability at 100 uM pre-treated for 24 hrs before MG132-induction measured after 48 hrs by Calcein-AM-based fluorimetry; assay type: functional
SH-SY5Y = assay: Cytoprotective activity against MG132-induced cytotoxicity in human SH-SY5Y cells assessed as cell viability at 100 uM pre-treated for 24 hrs before MG132-induction measured after 48 hrs by Calcein-AM-based fluorimetry; assay type: functional
HeLa = assay: Cytoprotective activity against MG132-induced cytotoxicity in human HeLa cells assessed as cell viability at 100 uM pre-treated for 24 hrs before MG132-induction measured after 48 hrs by Calcein-AM-based fluorimetry; assay type: functional
HEK293 = assay: Cytoprotective activity against MG132-induced cytotoxicity in human HEK293 cells assessed as cell viability at 100 uM pre-treated for 24 hrs before MG132-induction measured after 48 hrs by Calcein-AM-based fluorimetry; assay type: functional
Cerebral cortex neuron = assay: Cytoprotective activity against MG132-induced cytotoxicity in rat primary cortical neurons cells assessed as cell viability at 100 uM pre-treated for 24 hrs before MG132-induction measured after 48 hrs by Calcein-AM-based fluorimetry; assay type: functional
Outline: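 Neurons from E18 rat cortex (Sprague-Dawley or Fischer 344), papain-dissociated, plated at 20,000 cells/well on poly-D-lysine, cultured 5 days in Neurobasal/B27 (~90% neurons). Six-point series from 100 μM top in roughly one-third steps, 24 h pre-incubation, then MG132 100 nM final. Viability read 48 h later by Calcein-AM (1 μM, 20 min, RT) fluorescence. Active if ≥5 SD above MG132 controls.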

hERG (KCNH2) = hERG (KCNH2) (Homo sapiens, UniProt Q12809); assay: Inhibition of human ERG expressed in HEK293 cells at 10 uM; assay type: cell-based; details: HEK293 cells expressing hERG
hERG (KCNH2), sequence (Q12809 whole entry): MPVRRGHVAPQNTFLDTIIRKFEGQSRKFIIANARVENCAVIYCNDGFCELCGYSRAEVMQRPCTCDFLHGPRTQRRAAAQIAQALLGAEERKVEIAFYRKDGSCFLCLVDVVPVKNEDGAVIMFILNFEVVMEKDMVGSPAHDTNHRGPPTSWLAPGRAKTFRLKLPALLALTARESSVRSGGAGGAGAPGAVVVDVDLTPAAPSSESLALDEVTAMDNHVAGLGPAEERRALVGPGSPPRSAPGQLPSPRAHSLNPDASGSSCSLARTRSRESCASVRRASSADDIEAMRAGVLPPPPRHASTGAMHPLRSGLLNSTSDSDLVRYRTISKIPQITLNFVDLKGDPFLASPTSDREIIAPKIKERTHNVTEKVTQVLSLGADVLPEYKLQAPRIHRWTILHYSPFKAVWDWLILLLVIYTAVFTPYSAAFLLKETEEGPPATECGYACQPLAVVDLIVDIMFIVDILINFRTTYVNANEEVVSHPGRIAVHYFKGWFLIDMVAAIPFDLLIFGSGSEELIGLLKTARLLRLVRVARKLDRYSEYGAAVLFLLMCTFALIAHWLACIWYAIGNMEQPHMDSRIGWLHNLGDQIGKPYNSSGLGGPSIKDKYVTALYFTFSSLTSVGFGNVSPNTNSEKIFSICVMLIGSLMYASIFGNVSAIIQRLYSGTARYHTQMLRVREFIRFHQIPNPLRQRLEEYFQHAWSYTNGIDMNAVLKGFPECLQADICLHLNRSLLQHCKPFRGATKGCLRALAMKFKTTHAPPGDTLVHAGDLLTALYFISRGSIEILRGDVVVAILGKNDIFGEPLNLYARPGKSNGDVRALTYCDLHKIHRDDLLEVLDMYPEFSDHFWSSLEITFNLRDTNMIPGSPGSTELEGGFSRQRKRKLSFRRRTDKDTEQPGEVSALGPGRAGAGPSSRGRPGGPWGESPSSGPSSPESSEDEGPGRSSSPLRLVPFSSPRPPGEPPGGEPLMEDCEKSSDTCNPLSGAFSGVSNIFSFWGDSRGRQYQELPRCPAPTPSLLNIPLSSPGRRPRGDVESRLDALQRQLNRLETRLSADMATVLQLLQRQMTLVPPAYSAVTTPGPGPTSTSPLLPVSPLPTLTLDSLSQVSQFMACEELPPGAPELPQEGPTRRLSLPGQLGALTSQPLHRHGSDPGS

in vivo = details: Sprague-Dawley, rat, po, 1 mg/kg
Caco-2 [19] = assay: Efflux ratio of permeability from basolateral to apical over apical to basolateral side in human Caco2 cells at 50 uM after 2 hrs […]; assay type: ADME, cell-based; details: caco-2, 2 h
Outline: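 Caco-2 monolayers were grown for three weeks on collagen-coated inserts and fed every 2 days. The transport buffer was 10 mM HEPES with 1.98 g/L glucose in HBSS, pH 6.5 apical and pH 7.4 basolateral. Compound was added at 50 μM on the donor side, with 100 μM Lucifer yellow apically, for 2 h. Compound was quantified by LC-MS/MS; Lucifer yellow fluorescence checked monolayer integrity. Papp = (dQ/dt)/(c0·A); ratio taken as B→A over A→B.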

Plasma = assay: Half life in mouse plasma at 5 uM by LC-MS/MS analysis; assay type: ADME, cell-free
Outline: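 Mouse plasma incubation at 37 °C in duplicate alongside a PBS control, with warfarin and diltiazem as controls. Time points at 15 s and 10, 20, 40 and 60 min; samples precipitated with acetonitrile containing internal standard, then LC-MS/MS. Plasma/PBS response ratio gave % remaining, fitted first-order for half-life.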

Q: What does the source list for `O=C1CC(=O)CC(c2cc(C(F)(F)F)cc(C(F)(F)F)c2)C1`?
A: Efficacy (PC-12 [1]): 100%; EC50 [2]: 700 nM; solubility at 1 h [3]: ≥ 500 µM; t1/2 (Liver): >= 180 min; t1/2 (Liver microsomes): >= 180 min; AUC(0-t) [4]: 1980 ng·h/mL; AUC/dose (Rattus norvegicus [5]): 1996 ng·h/mL; clearance [6]: 8.4 mL/min/kg; half-life [7]: 3.7 h; Vd [8]: 1.5 L/kg; AUC(0-t) [9]: 1760 ng·h/mL; AUC/dose (Rattus norvegicus [10]): 1774 ng·h/mL; Cmax [11]: 468 ng/mL; half-life [12]: 3.2 h; bioavailability [13]: 89%; Papp (Caco-2 [14]): 38 cm'-6/s; Papp (Caco-2 [15]): 5.7 cm'-6/s; MTD [16]: 80 mg/kg; Kp at 4 h [17]: 0.86; Activity (PC-12 [18]): Active; Activity (SH-SY5Y): inactive; Activity (HeLa): inactive; Activity (HEK293): inactive; Activity (Cerebral cortex neuron): inactive; inhibition at 10 µM (hERG (KCNH2)): 7.8%; Tmax (in vivo): 0.5 h

Q: For `CC(Oc1cc(C(F)(F)F)cc(C(F)(F)F)c1)C1CC(=O)CC(=O)C1` (racemic), which Efficacy (PC-12 [1]) is on record?
A: Its Efficacy is 100%.

Q: And the EC50 [2]?
A: The EC50 was 700 nM.

Q: What about the t1/2 (Liver) of the same molecule?
A: Its t1/2 is 0.75 h.

Q: And the t1/2 (Liver microsomes)?
A: Its t1/2 is 1.18 h.

Q: What about the Papp (Caco-2 [14]) of the same molecule?
A: Its Papp is 24.8 cm'-6/s.

Q: And the Papp (Caco-2 [15])?
A: Its Papp is 3.1 cm'-6/s.

Q: And the Ratio (Caco-2 [19])?
A: Its Ratio is 0.1.

Q: What about the t1/2 (Plasma) of the same molecule?
A: The t1/2 was > 1 h.
